Bioassay records as filed in PubChem BioAssay.
The list is not random: actives were taken first. Their share in the collection is about 1.5%.
PPC-1+TRAIL kill – kills PPC-1 cancer cells in the presence of TRAIL | 220,000 tested, 0.41% active | PPC-1 cells + TRAIL, ATPLite viability luminescence | cell killing (% activity), % at 4 µM or 5 µM;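 active means cell killing above 50% in the first pass at 4 µM, then a duplicate retest at 5 µM averaging 50% or more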;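 further: plate controls were cells with TRAIL plus DMSO for no effect and medium-only wells lacking cells for full effect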
C8 TRAIL sens – caspase-8 TRAIL sensitization. NB7+C8 cells + TRAIL, ATPlite viability luminescence. inhibition (viability loss, TRAIL sensitization), % at 10 µM. 360,000 tested, 1% active. AID 624354;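 active means compounds causing at least 50% loss of cell viability in the single-dose screen, relative to plate controls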
FLuc stim CS – firefly luciferase counter-screen for stimulation assays | activation factor at 10 µM | ATPlite luciferase biochemical, luminescence, 10 min; 0 = ATP-free wells, 1 = DMSO control | 200,000 tested, under 10 active;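 active means luciferase activation factor, scaled between plate controls, of at least 2 with compound at 10 µM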
Target sequence (P08659 whole entry, looked up): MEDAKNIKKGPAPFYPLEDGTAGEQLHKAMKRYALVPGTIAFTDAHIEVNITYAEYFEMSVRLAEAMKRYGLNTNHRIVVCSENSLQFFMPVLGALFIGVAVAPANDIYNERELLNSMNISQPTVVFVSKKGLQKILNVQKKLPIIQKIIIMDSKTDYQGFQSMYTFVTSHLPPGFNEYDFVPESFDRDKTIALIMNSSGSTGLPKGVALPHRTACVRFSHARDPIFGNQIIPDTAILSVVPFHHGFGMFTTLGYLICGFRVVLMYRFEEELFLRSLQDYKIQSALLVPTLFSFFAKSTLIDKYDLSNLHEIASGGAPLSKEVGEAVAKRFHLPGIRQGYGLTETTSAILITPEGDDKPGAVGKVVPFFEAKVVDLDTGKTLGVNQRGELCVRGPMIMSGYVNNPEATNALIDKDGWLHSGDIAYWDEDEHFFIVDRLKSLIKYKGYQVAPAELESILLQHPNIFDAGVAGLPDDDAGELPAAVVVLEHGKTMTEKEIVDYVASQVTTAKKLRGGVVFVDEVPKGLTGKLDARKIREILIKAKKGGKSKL
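System: Luciferase/luciferin detection reagent, cell-free biochemical luciferase assay | Medium: PBS buffer for ATP | Dosing: Test compounds dosed from 2 mM stocks in 100% DMSO | Timing: 10 min at ambient temperature | Signal: Luminescence measurement of luciferase light output | Evaluation: Luciferase activation, seen as luminescence increase over controls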
FLuc inh counter – Photinus pyralis luciferase inhibition counter-screen | P08659 | ATPLite firefly luciferase biochemical luminescence, 10 min | inhibition, % at 10 µM | 200,000 tested, 1.5% active | AID 1006;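 active means inhibition above about 50% when tested at 10 µM, limit read from the data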
PPC-1 tox – kills PPC-1 cells | PPC-1 viability, ATPlite luminescence, overnight | cytotoxicity, % at 5 µM | AID 1447 | shares compounds with PPC-1+TRAIL kill | 1,200 tested, 50% active;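 active means reconfirmed compounds whose average cytotoxicity reaches 50% or more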;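 further: 0% = DMSO-treated cells and 100% = wells holding medium but no cells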
The depositor's hits bear a star; / = no result shown.

SMILES	PPC-1+TRAIL kill	C8 TRAIL sens	FLuc stim CS	FLuc inh counter	PPC-1 tox
C#CCSc1nnc(-c2ccc(O)cc2)o1	25.2	2.4	0.9	12.4	/
CC[C@]12c3[nH]c4ccccc4c3CCN1C(=O)C(CC(=O)NCc1cccc(C(F)(F)F)c1)C[C@@H]2C(=O)N1CCN(C(=O)c2ccco2)CC1 (some centres not stated)	/	2.4	/	/	/
CCc1c(C)[nH]n(-c2nc(-c3ccccc3)cs2)c1=O	-3.4	0.0	1	1.6	/
CCc1ccc(C(=O)COC(=O)c2cccc(N3C(=O)c4c(C)nc5ccccc5c4C3=O)c2)cc1	71.8*	73.2*	0.5	51.3*	71.9*
CCCCCCCCCn1c2c(c(=N)c3c1CCC3)CCCC2	48.5	30.6	1	-1.6	49.8
Cn1nnc(NC(=O)c2ccc(C(C)(C)C)cc2)n1	54.3*	54.7*	0.2	79.8*	52.7*
O=C(Nc1nc2ccccc2[nH]1)c1ccc(Br)o1	25.1	43.9	0.3	73.4*	23.8
O=C(c1cccc(NC2=NC3CS(=O)(=O)CC3S2)c1)N1CCN(c2ncccn2)CC1 (configuration not stated)	/	-8.9	/	/	/
CC(NC(=O)c1ccccc1Cl)C1COc2ccccc2O1 (configuration not stated)	0.5	-7.0	1	2.2	-0.1
Cc1cc(N=Nc2c(O)c3ccccc3[nH]c2=O)ccc1N=Nc1ccc(C(=O)N(C)C)cc1	20.4	34.5	/	/	/
O=C(CSc1nnc(Cc2cccs2)n1C1CCCCC1)N1CCCc2ccccc21	2.3	20.3	1	0.7	6.9
Cc1cc(C)c(NC(=O)CN(C)CC(=O)N(C)CC(=O)Nc2c(Cl)cccc2Cl)c(C)c1	/	1.7	/	/	/
CCN(CC)c1ccc(NC(=O)c2ccco2)cc1	57.6*	62.0*	0.2	83.2*	61.4*
CCC(=O)N1CCc2cc(S(=O)(=O)N3CCc4ccccc43)ccc21	-2.5	11.5	1	-1.7	-2.9
Cc1ccc(-c2nc(-c3ccccc3)no2)c(Cl)c1	80.6*	87.1*	0.1	94.9*	76.6*
CS(=O)(=O)N1CCCC(C(=O)Nc2ccc(F)c(F)c2)C1 (configuration not stated)	/	-2.4	/	/	/
COCn1c(-c2ccc(OC)cc2)nc2ccccc21	34.2	44.9	0.2	75.8*	42.3
C=CCn1c(C)cc(C(=O)COC(=O)COc2ccccc2C#N)c1C	0.2	-0.2	0.8	20.1	/
CCC1=C(CC2NCCc3ccccc32)CC2c3cc(OC)c(OC)cc3CCN2C1 (configuration not stated)	/	23.0	/	/	/
CCN1/C(=C/C=C/c2oc3ccc4ccccc4c3[n+]2CC)Oc2ccc3ccccc3c21	23.1	/	0.9	14.8	17.6
O=C(c1ccc(-c2nc3ccccc3s2)s1)N1CCOCC1	88.1*	/	0	96.0*	88.1*
c1ccc2c(c1)oc1c(NCCCn3ccnc3)ncnc12	15.0	-0.1	1.1	-8.5	/
CCCCCCCCCCn1c2c(c(=N)c3c1CCC3)CCC2	56.4*	78.7*	1.1	-6.0	53.5*
COc1ccc(C(=O)Nc2ccccc2C(=O)N/N=C/c2ccncc2)cc1OC	95.5*	94.4*	/	/	95.7*
Cc1ccc(C(=O)COC(=O)c2cc(=O)[nH]c3ccccc23)cc1	18.6	33.8	0.6	35.3	/
SMILES	PPC-1+TRAIL kill	C8 TRAIL sens	FLuc stim CS	FLuc inh counter	PPC-1 tox
CCCc1cc(=O)[nH]c(SCC(=O)N2CCN(c3ccc(F)cc3)CC2)n1	6.8	-2.6	1.1	-7.9	0.5
O=C(CN(CC1CCCO1)C(=O)CNS(=O)(=O)c1ccc(F)cc1)NCc1ccc(F)cc1 (configuration not stated)	/	-20.9	/	/	/
Clc1ccc(OCc2nc3ccccc3[nH]2)cc1	33.0	36.7	0.3	69.6*	36.4
Cc1ccc(Nc2nc(Oc3ccc(OCc4ccccc4)nn3)nc(N3CCOCC3)n2)cc1	15.8	29.0	1	-2.9	12.9
CCN(CC)c1ccc(NC(=S)NC(=O)c2ccco2)cc1	/	12.6	0.9	8.1	/
CCOc1ccc(NC(=O)CN(C)C(=O)c2n[nH]c(=O)c3ccccc23)cc1OCC	/	4.5	/	/	/
COC(=O)c1ccccc1NC(=O)Cn1c(CCC(=O)O)ccc1-c1cccs1	6.5	7.2	1.1	-5.0	14.9
O=C(CCn1cnnn1)Nc1ccccc1	0.8	-2.2	1	0.0	/
O=[N+]([O-])c1ccc(N/N=C/c2ccc(O)c(O)c2O)c(S(=O)(=O)N2CCOCC2)c1	4.0	13.6	1	1.2	7.5
C/C(CCc1ccco1)=N/NC(=O)CCC(=O)Nc1ccc(Br)cc1	6.0	-3.0	1	-3.9	/
CCc1ccc(-c2cc(N)n(-c3ccccc3)n2)cc1	43.4	46.1	0.2	82.2*	43.5
COC(=O)c1ccc2nc(-c3ccc4c(c3)OCO4)cn2c1	62.5*	70.4*	0.1	85.3*	63.1*
Cn1c(=O)c2c(ncn2CC(=O)OCC(=O)c2ccc(OC(F)F)cc2OC(F)F)n(C)c1=O	/	11.5	/	/	/
Cc1ccc(-n2nnc(-c3nccn3C)n2)cc1	54.6*	71.2*	0.1	88.1*	52.8*
CCOC(=O)c1cccc(C(=O)Nc2nc3ccc(OC)cc3s2)n1	68.3*	81.9*	0.1	90.7*	67.3*
Cc1ccc(-c2cnc3cc(C)nn3c2)cc1	55.7*	68.4*	0.1	91.2*	55.7*
CCN1CCN(c2ccc(S(=O)(=O)N3CCCCC3)cc2NC(=O)c2ccccc2)CC1	/	21.2	/	/	/
N#Cc1nc(-c2ccco2)oc1N1CCC(C(N)=O)CC1	-4.0	-5.9	1	-3.6	-1.7
O=C1C=C(NCCN2CCOCC2)C(=O)c2cnccc21	65.2*	/	1	1.3	66.6*
COc1ccc(OCC(=O)N/N=C(\CCC(=O)O)c2cccs2)cc1	14.4	0.4	1	-1.1	10.1
Cc1nc2c(Br)c(C)nn2c2c1CCC2	3.3	9.6	1.1	-8.4	/
Cc1ccc(S(=O)(=O)NCC(=O)OCC(=O)N2CCN(C(=O)c3ccco3)CC2)cc1C	/	-13.0	/	/	/
O=C(NC1CC1)c1ccc(-c2nc3ccccc3s2)s1	92.9*	91.2*	0	95.9*	92.8*
CC1(C(=O)Nc2ccc3c(c2)OCCO3)CCC(=O)N1CCc1c[nH]c2ccccc12 (configuration not stated)	/	0.8	/	/	/
COCCn1c(-c2ccc(Br)cc2)csc1=Nc1cccnc1	2.8	7.0	1.1	-5.6	6.2
SMILES	PPC-1+TRAIL kill	C8 TRAIL sens	FLuc stim CS	FLuc inh counter	PPC-1 tox
CCOc1ccc(NC(=O)c2ccccc2O)cc1	68.2*	58.5*	0.1	87.4*	64.1*
COc1cc(SC)ccc1C(=O)Nc1nccs1	67.0*	80.5*	0.1	91.5*	69.3*
CCOC(=O)c1c(Nc2ccccc2N)cc(C)nc1C	-4.2	0.0	1.1	-8.1	-26.4
O=C1N2c3ccccc3CCc3cccc(c32)C1(O)C(F)(F)F (configuration not stated)	17.1	-13.3	1.1	-9.1	/
Cc1cccc(N(C(=O)c2snc(C(N)=O)c2N)C(C)C(=O)NCC2CCCO2)c1 (configuration not stated)	4.4	-2.2	1	-1.6	/
COc1ccc(C(=O)NCC(=O)OCc2ccc(F)cc2)cc1	3.4	-6.5	1	-1.8	/
CCCNC(=O)c1oc2ccc3c(c2c1C)C(=O)CC(C)(C)O3	51.6*	52.0*	0.2	75.9*	46.9
Cc1ccc2nc(NC(=O)c3ccco3)sc2c1	70.2*	78.2*	0.1	90.4*	64.2*
